Experimental data as given in ChEMBL document CHEMBL3352268, “Structures and bioactivities of dihydrochalcones from Metrodorea stipularis” (J Nat Prod, 2014).
pEC50, pIC50: −log10 of the molar value.

Legend:
[1] = biological target: Cruzipain (Trypanosoma cruzi, UniProt P25779); experiment: Inhibition of Trypanosoma cruzi cruzain using Z-Phe-Arg-AMC as substrate by spectrofluorimetry
Summary of the method: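 Substrate Z-Phe-Arg-AMC; activity tracked 5 min with stirring in phosphate buffer pH 6.3 with DTT at 37 °C, in cuvettes (ex 380/em 460 nm). Controls: no inhibitor, and E-64. Run in triplicate. IC50 from rates at five inhibitor concentrations by nonlinear regression.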

[2] = test system: Plasmodium falciparum; experiment: Antimalarial activity against Plasmodium falciparum Dd2 after 72 hrs by SYBR Green-based parasite proliferation assay; format: functional; settings: Dd2, 72 h
Summary of the method: (§1)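 Parasites grown in human O+ erythrocytes in RPMI 1640 with hypoxanthine, HEPES, Albumax and 5% human serum, under 3% CO2/1% O2/96% N2 at 37 °C. Cultures were exposed to serial dilutions of compound for 72 h. Parasite DNA growth was read by SYBR Green fluorescence. EC50 was derived from quadruplicate runs, with bromophycolide A as positive control.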

[3] = test system: Plasmodium falciparum; experiment: Antimalarial activity against Plasmodium falciparum 3D7 after 72 hrs by SYBR Green-based parasite proliferation assay; format: functional, organism-based; settings: 3D7, 72 h; summary of the method: as §1
[4] = test system: Plasmodium falciparum; experiment: Antimalarial activity against Plasmodium falciparum W2 after 72 hrs by SYBR Green-based parasite proliferation assay; format: functional, organism-based; settings: W2, 72 h; summary of the method: as §1
[5] = biological target: Procathepsin L (Homo sapiens, UniProt P07711); experiment: Inhibition of cathepsin L (unknown origin) using fluorometric Z-Phe-Arg-AMC as substrate by spectrofluorimetry
Sequence of Procathepsin L (P07711 whole entry): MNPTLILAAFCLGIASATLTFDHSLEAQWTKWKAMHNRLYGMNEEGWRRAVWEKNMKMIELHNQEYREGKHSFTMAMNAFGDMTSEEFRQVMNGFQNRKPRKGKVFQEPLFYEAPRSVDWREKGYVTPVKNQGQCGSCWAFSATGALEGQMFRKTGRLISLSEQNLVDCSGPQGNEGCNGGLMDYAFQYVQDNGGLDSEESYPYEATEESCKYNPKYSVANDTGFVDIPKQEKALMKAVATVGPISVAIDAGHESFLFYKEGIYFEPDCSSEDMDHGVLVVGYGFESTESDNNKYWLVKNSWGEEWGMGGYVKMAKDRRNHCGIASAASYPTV
Summary of the method: (§2)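 Enzyme activated 5 min with DTT in acetate buffer pH 5.5 at 37 °C, then incubated 5 min with sample. Z-Phe-Arg-AMC at 185 μM (catB) or 10 μM (catL), with stirring; fluorescence ex 355/em 460 nm. Controls: no inhibitor, and E-64. Run in triplicate. IC50 from rates at ≥7 inhibitor concentrations by nonlinear regression.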

[6] = biological target: Cathepsin B (Homo sapiens, UniProt P07858); experiment: Inhibition of cathepsin B (unknown origin) using fluorometric Z-Phe-Arg-AMC as substrate by spectrofluorimetry; summary of the method: as §2

Sequence of Cruzipain (P25779 whole entry): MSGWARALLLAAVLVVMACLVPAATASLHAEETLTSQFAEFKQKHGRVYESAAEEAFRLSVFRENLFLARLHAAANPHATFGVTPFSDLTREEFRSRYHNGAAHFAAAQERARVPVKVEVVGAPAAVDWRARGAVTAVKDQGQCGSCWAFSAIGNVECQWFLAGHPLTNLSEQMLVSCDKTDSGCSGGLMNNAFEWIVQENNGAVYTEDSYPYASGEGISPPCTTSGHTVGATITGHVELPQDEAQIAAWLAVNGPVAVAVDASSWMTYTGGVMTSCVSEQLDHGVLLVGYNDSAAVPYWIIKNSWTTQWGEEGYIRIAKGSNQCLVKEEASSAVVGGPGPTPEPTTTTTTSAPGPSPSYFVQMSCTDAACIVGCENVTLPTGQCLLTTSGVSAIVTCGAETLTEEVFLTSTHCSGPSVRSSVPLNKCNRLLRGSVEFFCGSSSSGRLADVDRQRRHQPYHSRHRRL

Row | SMILES | pIC50 [1] | pEC50 [2] | pEC50 [3] | pEC50 [4] | pIC50 [5] | pIC50 [6]
1 | CC1(C)CCc2cc(CCC(=O)c3c(O)cc4c(c3O)CCC(C)(C)O4)ccc2O1 | 4.67 | 4.93 | 4.84 | 5.17 | < 4.00 | 
2 | CC1(C)CCc2c(cc(O)c(C(=O)CCc3ccc4c(c3)CC3C(C)(C)CCCC3(C)O4)c2O)O1 (centres undefined) | 5.06 | 4.91 | 4.75 | 5.07 | < 4.00 | 5.07
3 | CC(C)C[C@H](NC(=O)[C@H]1O[C@@H]1C(=O)O)C(=O)NCCCCN=C(N)N [E-64] |  |  |  |  | 7.52 | 7.40
4 | CC(C)=CCc1cc(CCC(=O)c2c(O)cc3c(c2O)CCC(C)(C)O3)ccc1O | 4.92 |  |  |  | 5.48 | < 4.00
5 | CC(C)=CCC/C(C)=C\Cc1c(O)cc(O)c(C(=O)CCc2ccc(O)cc2)c1O | 5.15 |  |  |  | 6.00 | < 4.00
